Shown are actives, neighbours in structure and some others; about 1.9% of the full set was active somewhere.
EphB4 antag: EphB4-ephrin-B2 interaction antagonism. EphB4 LBD / TNYL-RAW-Alexa532 peptide, fluorescence polarization. inhibition, % at 7 µM. 97,000 tested, 0.15% active;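 active = inhibition above the screen-wide mean inhibition plus 3 SD, cut at about 15% in these data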;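 note: 0% = DMSO wells and 100% = excess unlabeled TNYL-RAW peptide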
PTPN22 act: LYP (human) phosphatase activation. Q9Y2R2. recombinant LYP, DiFMUP fluorescence; 0 = plate median, 100 = signal doubled. activation, % at 2 µM. 96,000 tested, 0.11% active. AID 697;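 active = activation at 2 µM above a set limit, the mean plus 5 SD, cut at about 37% in these data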
Target sequence (Q9Y2R2 whole entry, looked up): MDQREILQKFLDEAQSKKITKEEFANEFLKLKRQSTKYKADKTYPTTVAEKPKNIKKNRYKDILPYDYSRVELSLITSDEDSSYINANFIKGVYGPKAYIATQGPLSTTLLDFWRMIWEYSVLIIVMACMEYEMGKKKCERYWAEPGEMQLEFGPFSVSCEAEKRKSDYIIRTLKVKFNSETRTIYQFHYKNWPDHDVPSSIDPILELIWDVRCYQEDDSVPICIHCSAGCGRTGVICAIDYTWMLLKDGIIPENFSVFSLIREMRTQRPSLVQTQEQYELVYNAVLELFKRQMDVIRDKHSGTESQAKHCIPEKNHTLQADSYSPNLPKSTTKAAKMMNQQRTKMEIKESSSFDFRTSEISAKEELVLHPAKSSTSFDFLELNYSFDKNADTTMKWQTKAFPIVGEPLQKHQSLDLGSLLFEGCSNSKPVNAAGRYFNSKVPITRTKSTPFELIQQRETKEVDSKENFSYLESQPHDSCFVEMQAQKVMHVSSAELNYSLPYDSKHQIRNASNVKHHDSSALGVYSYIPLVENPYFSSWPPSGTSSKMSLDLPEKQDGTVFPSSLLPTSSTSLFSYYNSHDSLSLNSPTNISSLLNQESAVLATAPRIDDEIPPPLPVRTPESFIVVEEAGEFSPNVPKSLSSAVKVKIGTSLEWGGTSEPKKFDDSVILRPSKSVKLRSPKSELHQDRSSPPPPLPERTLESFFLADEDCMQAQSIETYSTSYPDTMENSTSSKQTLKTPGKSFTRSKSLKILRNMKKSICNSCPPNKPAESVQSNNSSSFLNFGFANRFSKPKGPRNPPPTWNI
Rev-RRE block: inhibitors of HIV-1 Rev-RRE RNA interaction; AID 704; 97,000 tested, 0.79% active; Rev peptide-RRE RNA binding, FRET; inhibition, % at 8 µM; P05866;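 active = inhibition above the screen-wide mean plus 3 SD, cut at about 35% in these data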;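 note: 0% = median DMSO wells and 100% = median Neomycin B control wells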
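Assay system: labelled RRE RNA duplex and labelled Rev peptide / Medium: HEPES pH 7.5 salt buffer with EDTA / Reagent: labelled Rev peptide / Schedule: 5 + 15 min at 25 °C / Signal: FRET, excitation 480 nm, emission 540 nm donor and 671 nm acceptor / Benchmarks: DMSO and neomycin B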
LYP inh 2: LYP (human) phosphatase inhibition; recombinant LYP catalytic domain, DiFMUP fluorescence; inhibition, % at 2 µM; 96,000 tested, 0.21% active; AID 640;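 active = inhibition at 2 µM at or above a set limit, the screen mean plus 3 SD, cut at about 24% in these data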;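 note: 0% = DMSO with enzyme and 100% = enzyme fully blocked by orthovanadate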
FAK inh: FAK (human) kinase inhibition; biochemical FAK kinase activity assay; inhibition, %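 (tested at 7 µM)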; 97,000 tested, 0.84% active; AID 727;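 note: 0% = DMSO and 100% = reference compound high control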
FAK inh confirm: confirmation of human focal adhesion kinase (FAK) inhibitors; shares compounds with FAK inh; FAK kinase biochemical inhibition assay; inhibition, % at 7 µM; 750 tested, 28% active; AID 794
* marks the source's active call; other numbers are inactive results; / = not tested or not shown. Cut-off read from the data, not from the text of the source, unless noted: active = inhibition above about 19%; inactive = the rest.

SMILES	EphB4 antag	PTPN22 act	Rev-RRE block	LYP inh 2	FAK inh	FAK inh confirm
COc1ccc(C2OC(=O)CC2C(=O)NC2CCCCCC2)cc1OC (configuration not stated)	7	-5	6	6	21*	2
O=C(COC(=O)CCC(=O)c1ccc2c(c1)OCCO2)NCc1ccc2c(c1)OCO2	8	-11	1	8	-3	/
Cn1c2c(c(=O)n(C)c1=O)C1c3cc(Cl)ccc3OCC1CO2 (configuration not stated)	4	0	6	3	2	/
CCOC(=O)c1ccc2ncc(C(=O)OCC)c(NCc3ccco3)c2c1	0	-8	4	9	23*	9
COC(=O)C(C(=O)OC)N1C(=O)CCC1=O	0	-6	9	2	-3	/
COCCNC(=O)c1c(N)n(CCCn2ccnc2)c2nc3ccccc3nc12	5	2	14	-4	24*	-1
C/C(=N\NC(=O)c1[nH]c2c([N+](=O)[O-])cc(C)cc2c1-c1ccccc1)c1cccnc1	10	3	0	-1	20*	1
CCOC(=O)c1cnc2ccc(C(=O)OC)cc2c1Nc1ccc2c(c1)OCCO2	-2	9	1	-4	36*	11
Cc1nn2c(c1-c1ccccc1)NC1=C(C(=O)CCC1)C2c1ccccc1 (configuration not stated)	3	-5	6	7	25*	22*
O=C1C=C(Nc2ccccc2O)c2ccccc2C1=O	-2	0	12	4	23*	15
COc1ccc(-c2nc(-c3cccs3)c(-c3cccs3)[nH]2)cc1OC	-4	-6	12	7	22*	23*
O=C(NCCCN1CCCCCC1)c1ccc(CS(=O)(=O)Cc2ccccc2F)o1	-7	-11	8	15	25*	30*
CCS(=O)(=O)N1CCN(Cc2ccncc2)CC1	1	-8	8	8	4	/
CCOc1ccc(N2C(=O)CS/C2=N/NC(=O)COc2ccc3ccccc3c2)cc1	-4	1	0	2	4	/
Oc1ccc(N=Cc2ccc(-c3cccs3)s2)cc1	-12	-1	0	-2	43*	2
COc1ccc(N(C(=O)Nc2ccc(Cl)cc2)C2=NCCC2)cc1	9	12	13	-13	1	/
c1coc(-c2nc(-c3ccco3)c(-c3ccco3)nc2-c2ccco2)c1	19*	1	-150	-3	99*	3
CCc1ccccc1N(CC(=O)NCc1ccco1)C(=O)c1snc(C(N)=O)c1N	2	2	10	-5	41*	15
CCc1c(C)sc(NC(=O)C2CC2c2ccccc2)c1C(N)=O (configuration not stated)	-7	1	4	-2	35*	17
CCOC(=O)c1sc(NC(=O)c2ccc(S(=O)(=O)N3CCOCC3)cc2)cc1C	-10	-3	1	2	-4	/
COc1ccc(-c2nnc(-c3cc4c(ccc5ccccc54)oc3=O)o2)cc1	9	-9	6	11	7	/
CCOC(=O)c1sc2nc(N3CCOCC3)c3c(c2c1N)CCCC3	1	-5	2	8	6	/
CCSc1ncc(/C=N/Nc2ccccc2)n1C	-1	-1	-5	5	3	/
CCCn1c(Nc2ccccc2)nc2ccccc21	2	7	5	-7	0	/
Oc1ccc(Br)cc1/C=N/N1CCN(Cc2ccccc2)CC1	-5	9	4	-5	2	/
SMILES	EphB4 antag	PTPN22 act	Rev-RRE block	LYP inh 2	FAK inh	FAK inh confirm
COc1ccc(N=NC2=C(O)CC(C)(C)CC2=O)cc1	-3	-4	11	6	4	/
COC(=O)C1=C(C)NC2=C(C(=O)CC(c3cccs3)C2)C1c1ccsc1 (configuration not stated)	-10	2	-3	-4	22*	21*
O=C(N/N=C/c1ccc(N2CCOCC2)o1)c1cccc(F)c1	3	-1	9	0	-2	/
Cc1cc(C)c(NC(=O)CN2C(=O)NC3(CCCCC3)C2=O)c(Cl)c1	-3	0	8	-4	1	/
Cc1ccccc1NC1=C/C(=N\S(=O)(=O)c2cccs2)c2ccccc2C1=O	4	5	4	-6	42*	32*
COc1cc2cc3c(N)c(C(=O)NCc4ccco4)sc3nc2cc1OC	-9	7	34	-10	4	/
COc1ccc(N=Cc2sc3ccccc3c2Cl)cc1	2	6	16	-3	2	/
CC(C)(C)c1nc2ccccc2c2nnc(SCC(=O)Nc3nc4ccccc4s3)n12	-10	-19	-4	21	23*	6
CCOC(=O)CSc1nc(C)c2ccccc2n1	4	-2	5	2	1	/
Cc1noc(C)c1C(=O)OCC(=O)Nc1ccccc1Oc1ccccc1	9	3	9	0	2	/
CN1C(=O)N(c2ccccc2)C(Nc2nncs2)C1(C)C (configuration not stated)	-3	-2	6	-1	-8	/
Nc1nc2ccc([N+](=O)[O-])c(N)c2s1	9	-4	4	8	25*	6
COc1cccc(C(=O)Nc2ccc(F)c(F)c2F)c1	2	10	1	-7	2	/
N#CC1=C(N)C(C#N)(C#N)C(c2cccnc2)C2CCCC=C12 (configuration not stated)	-2	12	32	-14	-3	/
CC(=O)N1CCc2cc(S(=O)(=O)NCCC(=O)N3CCN(c4ccccn4)CC3)ccc21	3	-3	0	2	32*	1
Cc1ccc(C(=O)c2c(C)oc3c2C(=O)C(=O)c2ccccc2-3)cc1	-4	3	10	-2	21*	14
Cc1c(C(=O)OCC2CCCO2)[nH]c2c1C(=O)CC(c1ccco1)C2 (configuration not stated)	0	-15	-19	14	26*	4
O=C(NCCO)c1cccc(Nc2nc(-c3ccccc3)c3cc(Cl)ccc3n2)c1	-1	-2	-1	6	33*	1
CN1c2ccccc2C(C)(C)C12C=Nc1c(cc(N3CCOCC3)c3ccccc13)O2 (configuration not stated)	-6	-7	10	12	40*	-2
CS(=O)(=O)N1CCN(c2ccccc2NC(=O)c2ccc(Br)o2)CC1	9	2	8	-5	21*	3
CCCN(CCC)C(=O)CSc1nc2n[nH]c(C)c2c(=N)n1-c1ccc(OC)cc1	6	2	4	-3	22*	3
CC(=O)Nc1nc2n(n1)C(c1ccccc1)C=C(c1ccccc1)N2 (configuration not stated)	-4	0	19	-3	4	/
CCOc1cc(CNCCO)cc(Br)c1OCc1ccccc1Cl	-5	10	7	-4	-3	/
Cc1n[nH]c(C)c1CCCOc1ccccc1	1	-3	1	2	50*	3
CCOC(=O)c1cnn(-c2ncnc3sc4c(c23)CCC4)c1N	-9	-2	8	2	26*	17
